Measured values as given in the M2OR odorant receptor database.
Numbering of substitutions follows the chain as printed.

Key:
Conditions in all cases: stereoisomer not certain
[1] = molecular target: T1, OR4X2 (Homo sapiens) (UniProt Q8NGF9)
T1 sequence (whole entry): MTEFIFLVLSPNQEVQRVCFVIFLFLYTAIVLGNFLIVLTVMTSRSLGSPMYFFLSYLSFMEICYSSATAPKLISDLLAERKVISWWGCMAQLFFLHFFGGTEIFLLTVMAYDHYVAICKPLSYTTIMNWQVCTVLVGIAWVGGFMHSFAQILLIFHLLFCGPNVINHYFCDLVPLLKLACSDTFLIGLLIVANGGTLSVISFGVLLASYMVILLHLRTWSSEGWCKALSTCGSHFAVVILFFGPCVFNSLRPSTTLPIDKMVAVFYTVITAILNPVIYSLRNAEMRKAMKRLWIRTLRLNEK
Method in brief: (§1)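 Each entry records the cell line, G-protein, co-transfected protein and tags used. Methods varied with the source, often transient luciferase assays in mammalian cell lines. A receptor–molecule pair is called responsive (active) if the original authors judged its signal statistically different from baseline and non-responsive (inactive) otherwise.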

[2] = molecular target: T2, OR51B5 (Homo sapiens) (UniProt Q9H339)
T2 sequence (whole entry): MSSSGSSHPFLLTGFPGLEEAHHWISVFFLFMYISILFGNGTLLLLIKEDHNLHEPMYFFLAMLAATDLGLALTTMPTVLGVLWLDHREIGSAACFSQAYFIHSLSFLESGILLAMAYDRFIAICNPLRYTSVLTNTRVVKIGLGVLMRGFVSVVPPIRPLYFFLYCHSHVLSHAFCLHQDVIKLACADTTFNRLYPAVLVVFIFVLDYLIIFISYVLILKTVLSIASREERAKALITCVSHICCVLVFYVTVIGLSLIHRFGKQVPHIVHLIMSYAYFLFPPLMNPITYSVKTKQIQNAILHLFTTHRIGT
Method in brief: as §1

[3] = molecular target: T3, OR51E1 (Homo sapiens) (UniProt Q8TCB6)
T3 sequence (whole entry): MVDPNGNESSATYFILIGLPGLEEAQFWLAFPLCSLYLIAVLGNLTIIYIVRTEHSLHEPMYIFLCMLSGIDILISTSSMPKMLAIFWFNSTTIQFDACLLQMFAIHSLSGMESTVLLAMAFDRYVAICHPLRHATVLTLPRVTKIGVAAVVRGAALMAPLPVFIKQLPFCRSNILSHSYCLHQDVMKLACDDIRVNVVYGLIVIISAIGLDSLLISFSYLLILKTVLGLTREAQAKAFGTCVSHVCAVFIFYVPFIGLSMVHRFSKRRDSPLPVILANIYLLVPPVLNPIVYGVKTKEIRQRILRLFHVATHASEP
Method in brief: as §1

[4] = molecular target: T4, OR51E2 (Homo sapiens) (UniProt Q9H255)
T4 sequence (whole entry): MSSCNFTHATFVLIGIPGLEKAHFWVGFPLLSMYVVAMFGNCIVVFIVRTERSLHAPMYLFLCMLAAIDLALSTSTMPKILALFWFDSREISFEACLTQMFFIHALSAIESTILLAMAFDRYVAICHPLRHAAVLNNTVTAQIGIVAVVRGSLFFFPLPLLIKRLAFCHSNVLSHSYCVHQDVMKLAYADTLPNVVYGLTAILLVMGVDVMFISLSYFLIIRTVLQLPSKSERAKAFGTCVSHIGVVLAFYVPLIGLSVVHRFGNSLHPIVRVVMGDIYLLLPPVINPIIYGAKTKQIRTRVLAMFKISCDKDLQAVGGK
Method in brief: as §1

[5] = molecular target: T5, OR51A2 (Homo sapiens) (UniProt Q8NGJ7)
T5 sequence (whole entry): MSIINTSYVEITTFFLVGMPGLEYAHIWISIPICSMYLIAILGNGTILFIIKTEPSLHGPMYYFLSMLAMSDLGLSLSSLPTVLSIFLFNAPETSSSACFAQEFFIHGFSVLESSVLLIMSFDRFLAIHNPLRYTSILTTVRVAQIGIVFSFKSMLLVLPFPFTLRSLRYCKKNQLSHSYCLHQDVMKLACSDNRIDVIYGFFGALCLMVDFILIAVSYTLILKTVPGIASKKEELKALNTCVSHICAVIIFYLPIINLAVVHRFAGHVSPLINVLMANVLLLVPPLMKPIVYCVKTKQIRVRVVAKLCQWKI
Method in brief: as §1

[6] = molecular target: T6, OR51A4 (Homo sapiens) (UniProt Q8NGJ6)
T6 sequence (whole entry): T5 sequence (whole entry) with G59E, T94I, S97N, S167N, P227L, E235Q, G267R, M288T, K289N, W311R
Method in brief: as §1

[7] = molecular target: T7, OR51A7 (Homo sapiens) (UniProt Q8NH64)
T7 sequence (whole entry): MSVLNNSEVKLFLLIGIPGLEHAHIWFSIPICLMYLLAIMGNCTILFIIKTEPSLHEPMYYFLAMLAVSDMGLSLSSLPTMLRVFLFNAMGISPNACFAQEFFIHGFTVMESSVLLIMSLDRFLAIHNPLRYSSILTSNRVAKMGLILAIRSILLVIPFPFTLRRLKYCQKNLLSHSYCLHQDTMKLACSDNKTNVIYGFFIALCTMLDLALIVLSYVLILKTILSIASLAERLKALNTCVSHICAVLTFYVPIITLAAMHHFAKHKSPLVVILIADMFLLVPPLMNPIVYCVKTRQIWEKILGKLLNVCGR
Method in brief: as §1

[8] = molecular target: T8, OR51B2 (Homo sapiens) (UniProt Q9Y5P1)
T8 sequence (whole entry): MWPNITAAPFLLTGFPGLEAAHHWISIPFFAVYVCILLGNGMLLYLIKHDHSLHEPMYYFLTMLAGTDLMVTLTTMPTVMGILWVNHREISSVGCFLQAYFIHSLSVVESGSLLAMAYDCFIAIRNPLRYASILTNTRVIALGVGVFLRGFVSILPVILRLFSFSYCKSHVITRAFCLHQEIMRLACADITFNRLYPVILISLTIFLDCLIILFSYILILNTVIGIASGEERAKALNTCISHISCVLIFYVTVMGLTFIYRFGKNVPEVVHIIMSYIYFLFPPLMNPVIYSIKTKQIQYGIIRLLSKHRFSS
Method in brief: as §1

[9] = molecular target: T9, OR51B4 (Homo sapiens) (UniProt Q9Y5P0)
T9 sequence (whole entry): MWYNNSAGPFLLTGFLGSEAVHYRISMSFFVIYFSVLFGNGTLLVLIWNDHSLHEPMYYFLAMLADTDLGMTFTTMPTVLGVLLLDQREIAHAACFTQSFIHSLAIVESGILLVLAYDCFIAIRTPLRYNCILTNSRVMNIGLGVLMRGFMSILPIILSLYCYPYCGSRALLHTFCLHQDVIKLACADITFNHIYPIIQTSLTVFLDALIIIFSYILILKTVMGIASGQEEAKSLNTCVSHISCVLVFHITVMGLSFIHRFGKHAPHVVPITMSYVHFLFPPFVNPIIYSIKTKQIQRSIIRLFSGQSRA
Method in brief: as §1

[10] = molecular target: T10, OR51B6 (Homo sapiens) (UniProt Q9H340)
T10 sequence (whole entry): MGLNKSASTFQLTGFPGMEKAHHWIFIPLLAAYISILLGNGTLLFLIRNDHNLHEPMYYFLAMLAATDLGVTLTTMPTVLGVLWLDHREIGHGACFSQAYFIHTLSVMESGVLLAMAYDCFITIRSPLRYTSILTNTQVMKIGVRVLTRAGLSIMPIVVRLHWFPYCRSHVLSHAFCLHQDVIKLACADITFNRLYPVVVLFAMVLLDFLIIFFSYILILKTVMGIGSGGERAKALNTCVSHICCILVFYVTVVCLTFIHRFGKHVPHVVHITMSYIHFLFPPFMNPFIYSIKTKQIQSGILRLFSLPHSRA
Method in brief: as §1

[11] = molecular target: T11, OR51D1 (Homo sapiens) (UniProt Q8NGF3)
T11 sequence (whole entry): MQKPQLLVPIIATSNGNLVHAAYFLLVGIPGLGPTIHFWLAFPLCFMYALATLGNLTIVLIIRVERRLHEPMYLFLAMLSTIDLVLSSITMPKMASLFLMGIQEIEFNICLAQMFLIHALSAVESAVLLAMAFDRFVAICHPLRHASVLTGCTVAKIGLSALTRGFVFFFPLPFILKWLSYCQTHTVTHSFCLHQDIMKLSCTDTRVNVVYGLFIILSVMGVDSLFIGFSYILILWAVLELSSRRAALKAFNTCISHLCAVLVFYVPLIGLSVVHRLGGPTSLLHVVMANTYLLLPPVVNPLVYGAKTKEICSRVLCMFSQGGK
Method in brief: as §1

[12] = molecular target: T12, OR51F1 (Homo sapiens) (UniProt A6NGY5)
T12 sequence (whole entry): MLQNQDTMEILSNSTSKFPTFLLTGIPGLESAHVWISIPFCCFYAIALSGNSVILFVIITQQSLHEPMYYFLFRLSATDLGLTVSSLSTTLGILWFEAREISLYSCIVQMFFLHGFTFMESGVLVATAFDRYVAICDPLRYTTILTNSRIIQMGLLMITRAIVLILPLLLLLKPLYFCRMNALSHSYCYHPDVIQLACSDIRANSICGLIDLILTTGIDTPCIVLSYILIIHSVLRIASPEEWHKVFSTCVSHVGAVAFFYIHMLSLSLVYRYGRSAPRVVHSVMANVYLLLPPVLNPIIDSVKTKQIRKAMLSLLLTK
Method in brief: as §1

[13] = molecular target: T13, OR51F2 (Homo sapiens) (UniProt Q8NH61)
T13 sequence (whole entry): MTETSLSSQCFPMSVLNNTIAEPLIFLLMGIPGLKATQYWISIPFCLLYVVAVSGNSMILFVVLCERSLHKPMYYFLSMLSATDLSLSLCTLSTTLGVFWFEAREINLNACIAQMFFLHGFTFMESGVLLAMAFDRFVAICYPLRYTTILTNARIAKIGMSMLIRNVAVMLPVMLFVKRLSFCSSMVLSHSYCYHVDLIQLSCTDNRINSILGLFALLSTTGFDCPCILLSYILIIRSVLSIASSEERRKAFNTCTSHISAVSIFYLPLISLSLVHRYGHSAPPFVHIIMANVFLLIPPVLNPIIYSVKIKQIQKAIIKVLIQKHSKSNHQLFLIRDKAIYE
Method in brief: as §1

[14] = molecular target: T14, OR51G1 (Homo sapiens) (UniProt Q8NGK1)
T14 sequence (whole entry): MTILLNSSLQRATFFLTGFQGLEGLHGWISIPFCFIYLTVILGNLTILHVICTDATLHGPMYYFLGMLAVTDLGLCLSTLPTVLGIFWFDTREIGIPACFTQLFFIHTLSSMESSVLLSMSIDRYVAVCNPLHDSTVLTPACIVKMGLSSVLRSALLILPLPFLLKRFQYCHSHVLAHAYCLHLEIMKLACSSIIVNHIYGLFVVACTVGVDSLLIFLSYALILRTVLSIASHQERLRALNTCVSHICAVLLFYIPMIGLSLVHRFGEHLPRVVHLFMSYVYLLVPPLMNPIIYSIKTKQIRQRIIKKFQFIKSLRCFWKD
Method in brief: as §1

[15] = molecular target: T15, OR51G2 (Homo sapiens) (UniProt Q8NGK0)
T15 sequence (whole entry): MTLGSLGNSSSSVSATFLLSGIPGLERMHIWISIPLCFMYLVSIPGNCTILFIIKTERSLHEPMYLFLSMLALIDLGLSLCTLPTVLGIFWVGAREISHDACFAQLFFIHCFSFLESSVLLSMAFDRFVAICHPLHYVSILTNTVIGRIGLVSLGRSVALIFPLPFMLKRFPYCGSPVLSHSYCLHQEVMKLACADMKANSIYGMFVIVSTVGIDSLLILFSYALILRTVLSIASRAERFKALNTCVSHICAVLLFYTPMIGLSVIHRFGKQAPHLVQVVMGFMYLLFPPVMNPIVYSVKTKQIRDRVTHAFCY
Method in brief: as §1

[16] = molecular target: T16, OR51I1 (Homo sapiens) (UniProt Q9H343)
T16 sequence (whole entry): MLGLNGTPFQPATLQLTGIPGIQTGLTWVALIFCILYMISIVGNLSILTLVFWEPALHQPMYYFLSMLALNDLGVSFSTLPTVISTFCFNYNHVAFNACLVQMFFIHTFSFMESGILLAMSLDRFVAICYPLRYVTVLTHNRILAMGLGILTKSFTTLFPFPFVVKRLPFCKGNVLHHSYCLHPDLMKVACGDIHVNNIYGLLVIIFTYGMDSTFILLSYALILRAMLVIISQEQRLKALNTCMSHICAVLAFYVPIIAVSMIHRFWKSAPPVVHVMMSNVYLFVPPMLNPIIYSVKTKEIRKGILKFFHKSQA
Method in brief: as §1

Measured: odorant receptor agonist call

CC(C)=CCCC(C)=CCO
inactive: [1] | [2] | [3] | [4]

CCCCCC1CCCC(=O)O1 (stereo not given)
inactive: [5] | [6] | [7] | [8] | [9] | [2] | [10] | [11] | [3] | [4] | [12] | [13] | [14] | [15] | [16]

Cc1cccc(C)c1C
inactive: [2]
